# Data as given in paper PMC4180826 (Scientific Reports, 2014).
# Tests used:
# [1] = "under the same conditions"; cited from earlier work
# [2] = Relaxivity r1, 0.5 T MR system; assay type: physicochemical; conditions: TBS pH 7.4, 50.0 mM Tris, 50.0 mM NaCl, 37 °C, 1-100 μM, inversion recovery, slope of 1/T1 versus concentration
# [3] = Fe; assay type: binding; conditions: until molar ratio Fe (II) to peptide 1 of 1:1; peptide 1 10.0 μM; TBS pH 7.4
# [4] = Transmission electron microscopy, aggregation and disaggregation; assay type: physicochemical
# How it was run: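 Droplets of the peptide, the test compound, or the test compound bound to NK1R at 1:1 molar ratio were placed on carbon-coated holey grids. The NK1R sample alone was negatively stained with sodium phosphotungstate and dried at room temperature for 12 h before TEM imaging.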
# [5] = molecular target: probe 1 (terpyridine-Fe (II) complex of the Gd (III)-DOTA peptide 1, a modified substance P); test: other fluorescence titration
# [6] = molecular target: probe 1 (terpyridine-Fe (II) complex of the Gd (III)-DOTA peptide 1, a modified substance P); test: fluorescence polarisation
# [7] = molecular target: probe 1 (terpyridine-Fe (II) complex of the Gd (III)-DOTA peptide 1, a modified substance P); test: T1 relaxation rate
molecule,measurement,setting,value
O=C([O-])CN(CCN(CC(=O)[O-])CC(=O)O)CCN(CC(=O)[O-])CC(=O)O.[Gd+3] [Gd-(DTPA)],"relaxivity r1, clinical contrast agents",[1],4.6 mM⁻¹ s⁻¹
CC(O)CN1CCN(CC(=O)[O-])CCN(CC(=O)[O-])CCN(CC(=O)[O-])CC1.[Gd+3] (stereo not shown) [Gd-(HP-DO3A)],"relaxivity r1, clinical contrast agents",[1],4.3 mM⁻¹ s⁻¹
MLGFFQQPKPRKKKKKK(Tpy)K(Tpy)KK(Dye)DOTA [peptide 1],relaxivity r1,[2],11.8 mM⁻¹ s⁻¹
same,fluorescence at 610 nm upon addition of Fe (II) ions,[3],decreased
same,length (TEM),"[4]; nanofibers, peptide 1 alone, 10.0 μM in TBS pH 7.4",several hundred nm
same,diameter (TEM),"[4]; threadlike network of nanofibers, peptide 1 alone, 10.0 μM in TBS pH 7.4",approximately 3.5 nm
"neurokinin-1 receptor (NK1R), recombinant",fold increase of the fluorescence intensity of probe 1 at 610 nm,[5],3 fold
same,Kd,[6],2300 nM
same,stoichiometry N,[7],1 probe 1:NK1R
"NK1R: recombinant NK1R (TACR1) expressed in Rosetta (DE3), purified using nickel affinity chromatography (protein) MDNVLPVDSDLSPNISTNTSEPNQFVQPAWQIVLWAAAYTVIVVTSVVGNVVVMWIILAHKRMRTVTNYFLVNLAFAEASMAAFNTVVNFTYAVHNEWYYGLFYCKFHNFFPIAAVFASIYSMTAVAFDRYMAIIHPLQPRLSATATKVVICVIWVLALLLAFPQGYYSTTETMPSRVVCMIEWPEHPNKIYEKVYHICVTVLIYFLPLLVIGYAYTVVGITLWASEIPGDSSDRYHEQVSAKRKVVKMMIVVVCTFAICWLPFHIFFLLPYINPDLYLKKFIQQVYLAIMWLAMSSTMYNPIIYCCLNDRFRLGFKHAFRCCPFISAGDYEGLEMKSTRYLQTQGSVYKVSRLETTISTVVGAHEEEPEDGPKATPSSLDLTSNCSSRSDSKTMTESFSFSSNVLS",diameter (TEM),"[4]; NK1R multimers, 1.0 μM, stained with sodium phosphotungstate 2.0 wt%, TBS pH 7.4",approximately 3.8 nm
